In the EternaBench riboswitch data:

Test system: MS2 coat protein
Test: apparent Kd, MS2 coat protein; higher = weaker binding; RNA-MaP array
Method in brief: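 Incubations were done at room temperature with fluorescently labeled MS2 coat protein at 1.5 nM to 3 μM and designed RNAs transcribed on an Illumina sequencing chip from sequenced DNA templates, with or without input ligand. Apparent Kd is the median of binding curves fitted for each cluster. Designs with fewer than 10 measured clusters were excluded.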

[1] = designed as: OFF switch for flavin mononucleotide, no ligand
[2] = ligand present: flavin mononucleotide, designed as: OFF switch for flavin mononucleotide
[3] = designed as: OFF switch for tryptophan, no ligand
[4] = ligand present: tryptophan, designed as: OFF switch for tryptophan
[5] = designed as: ON switch for flavin mononucleotide, no ligand
[6] = ligand present: flavin mononucleotide, designed as: ON switch for flavin mononucleotide

## AAAACGCAACUCGAUACCAGUACACUGAGUCUUCGCCACGACAUGAGGAUCACCCAUGUGUACCCUUGGCAGCGACAGAGCCACA
Designed as: OFF switch for theophylline, no ligand
  apparent Kd: 0.0539 µM
Ligand present: theophylline, designed as: OFF switch for theophylline
  apparent Kd: 0.261 µM

## CGUCUAGUUGAGAAGGAUUCGGCGUCGGUCAUGUUAAUCUGGAAACAUGAGGAUCACCCAUGUCAAUAGGAUAUCAGGGCACUA
[1]
  apparent Kd: 0.0112 µM
[2]
  apparent Kd: 0.0128 µM

## GGUUGAUGGUCGGCCGCCACUGUUGGUGCCAUGAGUUAAGUAUAGCACAUGAGGAUCACCCAUGUCAGGACCGGGACUCUACCCG
[3]
  apparent Kd: 0.0146 µM
[4]
  apparent Kd: 0.0181 µM

## GUCAUUGCGGAGGAUAUAAAGCAAACCAAGAUGUUAGAAGGCCGGACAUGAGGAUCACCCAUGUGAUUGCACGC
[1]
  apparent Kd: 0.0176 µM
[2]
  apparent Kd: 0.015 µM

## CCUCAAAUGACAUGAGGAUCACCCAUGUAGCGCACAACCGCUAGAAGGACGACAAAGUCUUAUGCGUAGGAUAUAGCGAGCGCG
[5]
  apparent Kd: 0.132 µM
[6]
  apparent Kd: 0.133 µM

## AUCAAGUGAGGAUAUCCGUAGACUCCUAAUCAGCGACUCAAGGAGAAGGCACAUGAGGAUCACCCAUGUUAGAU
[1]
  apparent Kd: 0.0196 µM
[2]
  apparent Kd: 0.0208 µM

## CAGAACAUGAGGAUCACCCAUGUAAACGACCGAGGACCGGUACGGCCGCCACUCGAUAUGUCUUGAGGGAGAUAUGGAUUCACAU
Designed as: ON switch for tryptophan, no ligand
  apparent Kd: 0.0399 µM
Ligand present: tryptophan, designed as: ON switch for tryptophan
  apparent Kd: 0.0383 µM

## GGUCGUGAUAAGGAUAUUGGCUGUCGUGCAAUCCAAGAAGGUAUCACAUGAGGAUCACCCAUGUACGCGUGUUG
[1]
  apparent Kd: 0.0442 µM
[2]
  apparent Kd: 0.0856 µM

## GGUACCGCGGUGAGGAUAUCCUGCGUUUGGCAGCUGGAGAAGGCACAUGAGGAUCACCCAUGUAAAGAGAAUGC
[1]
  apparent Kd: 0.0105 µM
[2]
  apparent Kd: 0.0162 µM

## CUGACGUCAGGAUAUGCUAAUAAACAACAUAAAAGACAAGUGCAGAAGGGACAUGAGGAUCACCCAUGUGAAAA
[1]
  apparent Kd: 0.0146 µM
[2]
  apparent Kd: 0.0153 µM

## UGGACUGUGACAUGAGGAUCACCCAUGUAAAUAAUUCCGCAUAGAAGGGUCCAACGUAAAUGAAGACAGGAUAUAUGGGAGCGU
[5]
  apparent Kd: 0.0454 µM
[6]
  apparent Kd: 0.024 µM

## GGUCCACAUGAGGAUCACCCAUGUAAGGAUAUCCUGUUUUCUGGUUUAGAGUCGCGAAGGAGAAGGUACAUUAA
[1]
  apparent Kd: 0.0225 µM
[2]
  apparent Kd: 0.0411 µM

## UACAAACAUGAGGAUCACCCAUGUAGUGAUACCAGCAUAACAGAUUGCCCUUGGCAGCACCGGUUUGUACUCAAACGAAGUACGG
Designed as: ON switch for theophylline, no ligand
  apparent Kd: 0.0642 µM
Ligand present: theophylline, designed as: ON switch for theophylline
  apparent Kd: 0.0523 µM

## CCUGAACGGGACAUGAGGAUCACCCAUGUAUGAGACUCAAAGAAGGAUAUCUUACAUACAGUUCGAGAGAAGGUCUAGCAAACG
[1]
  apparent Kd: 0.0865 µM
[2]
  apparent Kd: 0.0549 µM

## AUAACAGUGUCGGCCGCCACUAGAACACAUGAGGAUCACCCAUGUGGUGGUACCUCCUAAGACGAUAGGACCGGGACCCAUCUAC
[3]
  apparent Kd: 0.134 µM
[4]
  apparent Kd: 0.0952 µM

## GAUGACUUAGGAUAUCAAAUUCUCGACAUGAGGAUCACCCAUGUGUAUCCGCCAGGUUAGUGAGAAGGAAGUUGGA
[1]
  apparent Kd: 0.0914 µM
[2]
  apparent Kd: 0.0778 µM

## GGAUUAAGCUAGAAGGUACGAUCACCGUGAUGGUAAGGAUAUAGAACGAUGCCGAUUCCAACAUGAGGAUCACCCAUGUUCCUA
[5]
  apparent Kd: 0.447 µM
[6]
  apparent Kd: 0.26 µM

## UUGAUCGCUCAGAAGGACGCGCAGGACCAAGCCGUAGGAUAUGACGAAUGCUAACGGAGUCCACAUGAGGAUCACCCAUGUGCA
[5]
  apparent Kd: 0.0652 µM
[6]
  apparent Kd: 0.0189 µM

## GGACAACAUGAGGAUCACCCAUGUGAGAAGUGCAAAGGAUAUCGCAGAAGUGAUAACGAACGAGAAGGUUGCCUCU
[5]
  apparent Kd: 0.0236 µM
[6]
  apparent Kd: 0.0101 µM

## UGGUGCCCUGUAUACAUUGUAAUCCUAAUGCGAGGACCGGUACGGCCGCCACUCGUUGCGGAACAUGAGGAUCACCCAUGUAACA
[3]
  apparent Kd: 0.0183 µM
[4]
  apparent Kd: 0.0166 µM

## GGAUGCUCGACUCAGGAUAUACACACCGCAACAUGAGGAUCACCCAUGUAAUACGAACAAUGCACGUAGAAGGGAGGUUAACUCGA
[5]
  apparent Kd: 0.0464 µM
[6]
  apparent Kd: 0.0191 µM

## AGCGAUGACUGAGGAUAUGCUGUUAGGACAUUGCAACAUGAGGAUCACCCAUGUGAAGGCCGUCAGCAGAAGGCAGUACGUGGA
[5]
  apparent Kd: 0.00608 µM
[6]
  apparent Kd: 0.00475 µM

## GUAAAACGGAAGAAGGCGCGGAGUACAGGGUAAAAUCAGGUCACAUGAGGAUCACCCAUGUGGAGCGAGGAUAUUCAUAAGGUA
[1]
  apparent Kd: 0.0247 µM
[2]
  apparent Kd: 0.0632 µM

## AUCAGUCAAGAAGGAUAUGCAAUAUCCUGGCACGUAGACAUGAGGAUCACCCAUGUGCAGGCUAAGCAGAAGGUCUUAGAAGGU
[1]
  apparent Kd: 0.016 µM
[2]
  apparent Kd: 0.0098 µM

## AAAACUAAAGUCAGGAUAUAACGAAUCGAAGAUAGAUAGAAGGGACAUGAGGAUCACCCAUGUGAGGAAGACAA
[1]
  apparent Kd: 0.0131 µM
[2]
  apparent Kd: 0.0111 µM

## GUGGCGUAAGGAUAUCGUGGGAAGUGAUGAACGCUCUACUUCGAGAAGGUACAUGAGGAUCACCCAUGUGAGGG
[1]
  apparent Kd: 0.151 µM
[2]
  apparent Kd: 0.129 µM

## CGCACACAGCAACCAAAAUAAACAUGAGGAUCACCCAUGUCACAGGAUAUGGCGAACCCAGGCGACCAGAAGGGUGUAAACACA
[5]
  apparent Kd: 0.0266 µM
[6]
  apparent Kd: 0.0186 µM
